Holding throughout (format): cell-based
Assay [1] has as its target T1, Sodium channel protein type 5 subunit alpha (Homo sapiens, UniProt Q14524). Briefly: Inhibition of human Nav1.5 expressed in HEK293 cells assessed as inward peak current by ion-works quattro patch clamp electrophysiology method. In short, it runs like this:
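Stable HEK293 line expressing human NaV1.5, recorded by population patch clamp on the IonWorks Quattro.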
In general terms: In patch-clamp work, channel activity is measured electrically.

Assay [2] concerns the target T1, Sodium channel protein type 5 subunit alpha. Briefly: Inhibition of human Nav1.5 expressed in HEK293 cells by whole cell patch clamp electrophysiology method. In short, it runs like this:
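Stable HEK293 line expressing human NaV1.5, recorded on the PatchXpress 7000A. Percent inhibition versus concentration was pooled from at least 10 cells, with two to three points per concentration. The pooled set was fitted with a four-parameter Hill equation to give a single IC50 curve.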

In assay [3] the target is Sodium channel protein type 9 subunit alpha (Homo sapiens, UniProt Q15858). Briefly: Inhibition of human Nav1.7 expressed in HEK293 cells assessed as inward peak current by ion-works quattro patch clamp electrophysiology method.
Sequence of Sodium channel protein type 9 subunit alpha (Q15858 whole entry): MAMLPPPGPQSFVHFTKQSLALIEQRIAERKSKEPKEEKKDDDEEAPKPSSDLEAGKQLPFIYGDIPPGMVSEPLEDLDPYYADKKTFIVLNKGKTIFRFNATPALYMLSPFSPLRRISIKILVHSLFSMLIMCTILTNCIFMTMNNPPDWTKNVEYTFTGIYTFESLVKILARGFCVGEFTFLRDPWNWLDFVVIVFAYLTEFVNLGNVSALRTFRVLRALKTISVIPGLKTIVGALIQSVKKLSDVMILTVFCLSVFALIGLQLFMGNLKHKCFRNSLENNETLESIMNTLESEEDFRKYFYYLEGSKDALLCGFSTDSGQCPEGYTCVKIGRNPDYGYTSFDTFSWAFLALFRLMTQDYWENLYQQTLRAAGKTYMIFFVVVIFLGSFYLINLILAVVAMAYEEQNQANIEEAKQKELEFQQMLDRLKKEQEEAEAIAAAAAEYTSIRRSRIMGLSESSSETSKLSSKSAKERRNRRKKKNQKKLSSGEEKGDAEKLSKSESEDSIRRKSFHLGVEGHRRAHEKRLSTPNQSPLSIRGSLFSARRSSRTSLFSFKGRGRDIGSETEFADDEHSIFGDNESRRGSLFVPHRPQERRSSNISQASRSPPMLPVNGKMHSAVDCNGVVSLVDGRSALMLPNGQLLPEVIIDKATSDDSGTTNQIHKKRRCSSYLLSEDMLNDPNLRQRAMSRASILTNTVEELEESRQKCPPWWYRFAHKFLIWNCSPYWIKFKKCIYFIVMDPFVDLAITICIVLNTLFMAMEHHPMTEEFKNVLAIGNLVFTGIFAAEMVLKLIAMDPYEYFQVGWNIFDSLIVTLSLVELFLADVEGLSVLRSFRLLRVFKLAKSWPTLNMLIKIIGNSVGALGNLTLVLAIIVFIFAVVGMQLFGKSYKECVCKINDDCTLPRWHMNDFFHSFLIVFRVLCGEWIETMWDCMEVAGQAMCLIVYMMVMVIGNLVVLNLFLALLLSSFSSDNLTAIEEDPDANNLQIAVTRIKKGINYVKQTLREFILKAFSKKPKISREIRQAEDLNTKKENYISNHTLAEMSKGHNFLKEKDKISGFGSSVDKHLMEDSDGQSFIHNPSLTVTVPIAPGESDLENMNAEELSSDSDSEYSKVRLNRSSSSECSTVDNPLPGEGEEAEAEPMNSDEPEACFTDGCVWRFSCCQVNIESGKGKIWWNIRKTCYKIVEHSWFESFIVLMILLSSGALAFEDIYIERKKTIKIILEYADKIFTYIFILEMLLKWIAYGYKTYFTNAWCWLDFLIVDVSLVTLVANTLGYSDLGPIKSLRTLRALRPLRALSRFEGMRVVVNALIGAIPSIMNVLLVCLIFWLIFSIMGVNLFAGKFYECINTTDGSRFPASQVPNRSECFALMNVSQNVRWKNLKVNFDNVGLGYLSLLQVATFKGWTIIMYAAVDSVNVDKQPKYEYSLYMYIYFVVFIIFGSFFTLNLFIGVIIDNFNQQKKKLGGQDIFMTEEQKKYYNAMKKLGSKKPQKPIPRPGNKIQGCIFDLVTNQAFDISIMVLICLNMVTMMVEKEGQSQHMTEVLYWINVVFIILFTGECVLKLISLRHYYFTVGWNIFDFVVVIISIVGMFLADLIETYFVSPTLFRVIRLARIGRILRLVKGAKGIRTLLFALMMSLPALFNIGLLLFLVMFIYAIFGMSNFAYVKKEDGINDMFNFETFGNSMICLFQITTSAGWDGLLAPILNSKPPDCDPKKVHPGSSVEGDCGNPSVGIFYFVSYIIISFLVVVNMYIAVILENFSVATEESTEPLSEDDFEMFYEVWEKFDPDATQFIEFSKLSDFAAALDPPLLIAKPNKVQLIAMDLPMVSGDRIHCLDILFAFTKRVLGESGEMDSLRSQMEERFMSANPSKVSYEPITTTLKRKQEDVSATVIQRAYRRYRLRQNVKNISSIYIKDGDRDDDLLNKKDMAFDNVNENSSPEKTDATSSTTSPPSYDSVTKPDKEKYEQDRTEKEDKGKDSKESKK

Positions of bridges follow the written chain, without caps; N, C: chain ends. Non-standard residues stand in square brackets, D forms with d. Residues, ends and D or L forms follow the SMILES beside them. 1Nal = N[C@@H](Cc1cccc2ccccc12)C(=O)O; Lys(Me2) = CN(C)CCCC[C@H](N)C(=O)O

T1 sequence (Q14524 whole entry): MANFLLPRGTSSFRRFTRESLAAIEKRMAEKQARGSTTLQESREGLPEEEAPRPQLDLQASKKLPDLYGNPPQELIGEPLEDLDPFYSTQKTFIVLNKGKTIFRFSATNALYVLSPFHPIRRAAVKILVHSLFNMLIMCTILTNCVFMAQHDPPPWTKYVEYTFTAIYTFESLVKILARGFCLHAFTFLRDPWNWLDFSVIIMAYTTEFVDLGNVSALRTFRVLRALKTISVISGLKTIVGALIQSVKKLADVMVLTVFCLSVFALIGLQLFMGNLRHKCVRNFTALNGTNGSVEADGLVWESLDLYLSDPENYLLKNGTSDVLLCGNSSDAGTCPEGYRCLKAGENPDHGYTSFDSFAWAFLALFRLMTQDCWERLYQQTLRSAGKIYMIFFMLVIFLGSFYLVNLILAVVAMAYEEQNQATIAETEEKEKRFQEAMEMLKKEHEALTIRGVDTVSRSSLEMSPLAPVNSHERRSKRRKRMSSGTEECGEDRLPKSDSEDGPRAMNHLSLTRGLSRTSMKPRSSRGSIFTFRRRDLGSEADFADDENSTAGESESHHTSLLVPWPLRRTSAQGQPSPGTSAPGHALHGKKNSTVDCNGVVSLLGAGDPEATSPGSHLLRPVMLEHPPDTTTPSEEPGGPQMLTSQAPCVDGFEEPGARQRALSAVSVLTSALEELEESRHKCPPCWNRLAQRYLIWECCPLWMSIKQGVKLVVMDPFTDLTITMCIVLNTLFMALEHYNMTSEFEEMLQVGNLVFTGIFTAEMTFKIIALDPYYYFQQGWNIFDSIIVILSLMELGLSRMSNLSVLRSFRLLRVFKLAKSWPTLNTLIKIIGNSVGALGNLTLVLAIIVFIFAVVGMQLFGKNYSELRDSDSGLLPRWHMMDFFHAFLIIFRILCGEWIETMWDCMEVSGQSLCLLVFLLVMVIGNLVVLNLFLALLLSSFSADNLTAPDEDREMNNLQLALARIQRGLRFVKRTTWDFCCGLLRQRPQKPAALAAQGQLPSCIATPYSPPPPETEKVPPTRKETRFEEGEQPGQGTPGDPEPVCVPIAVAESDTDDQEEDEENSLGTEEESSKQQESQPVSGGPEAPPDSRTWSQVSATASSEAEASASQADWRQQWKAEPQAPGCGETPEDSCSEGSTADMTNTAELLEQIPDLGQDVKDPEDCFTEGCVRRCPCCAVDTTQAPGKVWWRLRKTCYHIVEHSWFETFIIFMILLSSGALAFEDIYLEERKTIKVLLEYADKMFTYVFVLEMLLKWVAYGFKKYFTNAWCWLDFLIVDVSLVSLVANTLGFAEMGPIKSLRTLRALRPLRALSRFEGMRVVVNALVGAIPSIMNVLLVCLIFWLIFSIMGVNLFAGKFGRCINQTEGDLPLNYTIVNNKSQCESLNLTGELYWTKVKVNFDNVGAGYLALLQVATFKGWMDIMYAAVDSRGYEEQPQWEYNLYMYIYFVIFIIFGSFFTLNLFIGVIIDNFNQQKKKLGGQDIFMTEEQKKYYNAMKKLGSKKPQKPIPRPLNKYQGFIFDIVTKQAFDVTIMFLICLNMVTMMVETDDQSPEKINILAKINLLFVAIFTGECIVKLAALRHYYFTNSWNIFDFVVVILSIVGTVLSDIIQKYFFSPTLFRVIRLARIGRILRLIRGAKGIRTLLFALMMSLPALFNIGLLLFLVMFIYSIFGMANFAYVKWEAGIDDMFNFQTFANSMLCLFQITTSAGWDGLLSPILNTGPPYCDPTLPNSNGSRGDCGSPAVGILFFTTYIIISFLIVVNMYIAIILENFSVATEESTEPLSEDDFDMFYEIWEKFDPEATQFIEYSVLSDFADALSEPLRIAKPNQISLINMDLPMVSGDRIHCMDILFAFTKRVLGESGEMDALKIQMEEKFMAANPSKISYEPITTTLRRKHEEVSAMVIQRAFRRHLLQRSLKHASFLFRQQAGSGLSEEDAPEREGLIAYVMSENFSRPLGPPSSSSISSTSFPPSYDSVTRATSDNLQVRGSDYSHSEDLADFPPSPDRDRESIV

One may read the IC50 as the concentration needed to halve the response being measured. In the case of `CC[C@H](C)[C@@H]1NC(=O)[C@@H]2CSSC[C@@H]3NC(=O)[C@H](C(C)C)NC(=O)[C@H](CC(C)C)NC(=O)[C@H](CC(N)=O)NC(=O)[C@@H]4CCCN4C(=O)[C@H](CCCNC(=N)N)NC(=O)[C@H](CSSC[C@H](NC(=O)[C@@H](N)CC(=O)O)C(=O)N[C@@H](CC(C)C)C(=O)NCC(=O)N[C@@H](Cc4ccccc4)C(=O)N[C@@H](CCSC)C(=O)N[C@@H](CCCNC(=N)N)C(=O)N[C@@H](CCCCN)C(=O)N2)NC(=O)[C@H](CSSC[C@@H](C(=O)N[C@@H](CCCCN)C(=O)N[C@@H](Cc2ccc(O)cc2)C(=O)N[C@H](C(=O)N[C@@H](Cc2ccccc2)C(N)=O)C(C)C)NC(=O)[C@H](Cc2c[nH]c4ccccc24)NC(=O)[C@H](CCCCN)NC(=O)[C@H](Cc2c[nH]cn2)NC(=O)[C@H]([C@@H](C)O)NC(=O)[C@H](CCCNC(=N)N)NC(=O)[C@H](CO)NC3=O)NC(=O)[C@H](CCCCN)NC(=O)[C@H](CC(=O)O)NC(=O)[C@H](Cc2cccc3ccccc23)NC(=O)[C@H](CC(=O)O)NC(=O)[C@@H]2CCCN2C1=O` (H-DCLGFMRKCIPD[1Nal]DKCCRPNLVCSRTHKWCKYVF-NH2; disulfide 2-17, 9-23, 16-30), the IC50 in assay [1] was more than 5 µM; in assay [2], 7.8 µM; in assay [3] it was 0.13 µM.
As to `CC[C@H](C)[C@@H]1NC(=O)[C@@H]2CSSC[C@@H]3NC(=O)[C@H](C(C)C)NC(=O)[C@H](CC(C)C)NC(=O)[C@H](CC(N)=O)NC(=O)[C@@H]4CCCN4C(=O)[C@H](CCCNC(=N)N)NC(=O)[C@H](CSSC[C@H](NC(=O)[C@@H](N)CC(=O)O)C(=O)N[C@@H](CC(C)C)C(=O)NCC(=O)N[C@@H](Cc4ccccc4)C(=O)N[C@@H](CCSC)C(=O)N[C@@H](CCCNC(=N)N)C(=O)N[C@@H](CCCCN)C(=O)N2)NC(=O)[C@H](CSSC[C@@H](C(=O)N[C@@H](CCCCN)C(=O)N[C@@H](Cc2ccc(O)cc2)C(=O)N[C@H](C(=O)N[C@@H](Cc2ccccc2)C(=O)O)C(C)C)NC(=O)[C@H](Cc2c[nH]c4ccccc24)NC(=O)[C@H](CCCCN)NC(=O)[C@H](Cc2cnc[nH]2)NC(=O)[C@H]([C@@H](C)O)NC(=O)[C@H](CCCNC(=N)N)NC(=O)[C@H](CO)NC3=O)NC(=O)[C@H](CCCCN)NC(=O)[C@H](CC(=O)O)NC(=O)[C@H](CC(N)=O)NC(=O)[C@H](CC(=O)O)NC(=O)[C@@H]2CCCN2C1=O` (stereo in doubt), the IC50 was more than 5 µM in assay [1] and more than 10 µM in assay [2].
With `CC[C@H](C)[C@@H]1NC(=O)[C@@H]2CSSC[C@@H]3NC(=O)[C@H](C(C)C)NC(=O)[C@H](CC(C)C)NC(=O)[C@H](CC(N)=O)NC(=O)[C@@H]4CCCN4C(=O)[C@H](CCCNC(=N)N)NC(=O)[C@H](CSSC[C@H](NC(=O)[C@@H](N)CC(=O)O)C(=O)N[C@@H](CC(C)C)C(=O)N[C@@H](CCCCN)C(=O)N[C@@H](Cc4ccccc4)C(=O)N[C@@H](CCSC)C(=O)N[C@@H](CCCNC(=N)N)C(=O)N[C@@H](CCCCN)C(=O)N2)NC(=O)[C@H](CSSC[C@@H](C(=O)N[C@@H](CCCCN)C(=O)N[C@@H](Cc2ccc(O)cc2)C(=O)N[C@H](C(=O)N[C@@H](Cc2ccccc2)C(N)=O)C(C)C)NC(=O)[C@H](Cc2c[nH]c4ccccc24)NC(=O)[C@H](CCCCN)NC(=O)[C@H](Cc2cnc[nH]2)NC(=O)[C@H]([C@@H](C)O)NC(=O)[C@H](CCCNC(=N)N)NC(=O)[C@H](CO)NC3=O)NC(=O)[C@H](CCCCN)NC(=O)[C@H](CC(=O)O)NC(=O)[C@H](CC(N)=O)NC(=O)[C@H](CC(=O)O)NC(=O)[C@@H]2CCCN2C1=O` (H-DCLKFMRKCIPDNDKCCRPNLVCSRTHKWCKYVF-NH2; disulfide 2-17, 9-23, 16-30), the half-inhibitory concentration (IC50) was more than 5 µM in assay [1], 10.1 µM in assay [2] and 0.21 µM in assay [3].
For `CC[C@H](C)[C@@H]1NC(=O)[C@@H]2CSSC[C@@H]3NC(=O)[C@H](C(C)C)NC(=O)[C@H](CC(C)C)NC(=O)[C@H](CC(N)=O)NC(=O)[C@@H]4CCCN4C(=O)[C@H](CCCNC(=N)N)NC(=O)[C@H](CSSC[C@H](NC(=O)[C@@H](N)CC(=O)O)C(=O)N[C@@H](CC(C)C)C(=O)N[C@@H](CCCNC(=N)N)C(=O)N[C@@H](Cc4ccccc4)C(=O)N[C@@H](CCSC)C(=O)N[C@@H](CCCNC(=N)N)C(=O)N[C@@H](CCCCN)C(=O)N2)NC(=O)[C@H](CSSC[C@@H](C(=O)N[C@@H](CCCCN)C(=O)N[C@@H](Cc2ccc(O)cc2)C(=O)N[C@H](C(=O)N[C@@H](Cc2ccccc2)C(N)=O)C(C)C)NC(=O)[C@H](Cc2c[nH]c4ccccc24)NC(=O)[C@H](CCCCN)NC(=O)[C@H](Cc2cnc[nH]2)NC(=O)[C@H]([C@@H](C)O)NC(=O)[C@H](CCCNC(=N)N)NC(=O)[C@H](CO)NC3=O)NC(=O)[C@H](CCCCN)NC(=O)[C@H](CC(=O)O)NC(=O)[C@H](CC(N)=O)NC(=O)[C@H](CC(=O)O)NC(=O)[C@@H]2CCCN2C1=O` (H-DCLRFMRKCIPDNDKCCRPNLVCSRTHKWCKYVF-NH2; disulfide 2-17, 9-23, 16-30), in that order: more than 5 µM, 4.5 µM and 0.23 µM.
Turning to `CC[C@H](C)[C@@H]1NC(=O)[C@@H]2CSSC[C@@H]3NC(=O)[C@H](C(C)C)NC(=O)[C@H](CC(C)C)NC(=O)[C@H](CC(N)=O)NC(=O)[C@@H]4CCCN4C(=O)[C@H](CCCCN(C)C)NC(=O)[C@H](CSSC[C@H](NC(=O)[C@@H](N)CC(=O)O)C(=O)N[C@@H](CC(C)C)C(=O)NCC(=O)N[C@@H](Cc4ccccc4)C(=O)N[C@@H](CCSC)C(=O)N[C@@H](CCCNC(=N)N)C(=O)N[C@@H](CCCCN)C(=O)N2)NC(=O)[C@H](CSSC[C@@H](C(=O)N[C@@H](CCCCN)C(=O)N[C@@H](Cc2ccc(O)cc2)C(=O)N[C@H](C(=O)N[C@@H](Cc2ccccc2)C(N)=O)C(C)C)NC(=O)[C@H](Cc2c[nH]c4ccccc24)NC(=O)[C@H](CCCCN)NC(=O)[C@H](Cc2cnc[nH]2)NC(=O)[C@H]([C@@H](C)O)NC(=O)[C@H](CCCNC(=N)N)NC(=O)[C@H](CO)NC3=O)NC(=O)[C@H](CCCCN)NC(=O)[C@H](CC(=O)O)NC(=O)[C@H](CC(N)=O)NC(=O)[C@H](CC(=O)O)NC(=O)[C@@H]2CCCN2C1=O` (H-DCLGFMRKCIPDNDKCC[Lys(Me2)]PNLVCSRTHKWCKYVF-NH2; disulfide 2-17, 9-23, 16-30), the half-maximal inhibitory concentration (IC50) in assay [1] was more than 5 µM; in assay [2], more than 10 µM.
For the compound `CC[C@H](C)[C@@H]1NC(=O)[C@@H]2CSSC[C@@H]3NC(=O)[C@H](C(C)C)NC(=O)[C@H](CC(C)C)NC(=O)[C@H](CC(N)=O)NC(=O)[C@@H]4CCCN4C(=O)[C@H](CCCNC(=N)N)NC(=O)[C@H](CSSC[C@H](NC(=O)[C@@H](N)CC(=O)O)C(=O)N[C@@H](CC(C)C)C(=O)NCC(=O)N[C@@H](Cc4ccccc4)C(=O)N[C@@H](CCSC)C(=O)N[C@@H](CCCNC(=N)N)C(=O)N[C@@H](CCCCN)C(=O)N2)NC(=O)[C@H](CSSC[C@@H](C(=O)N[C@@H](CCCCN)C(=O)N[C@@H](Cc2ccc(O)cc2)C(=O)N[C@H](C(=O)N[C@@H](Cc2ccccc2)C(N)=O)C(C)C)NC(=O)[C@H](Cc2cccc4ccccc24)NC(=O)[C@H](CCCCN)NC(=O)[C@H](Cc2cnc[nH]2)NC(=O)[C@H]([C@@H](C)O)NC(=O)[C@H](CCCNC(=N)N)NC(=O)[C@H](CO)NC3=O)NC(=O)[C@H](CCCCN)NC(=O)[C@H](CC(=O)O)NC(=O)[C@H](CC(N)=O)NC(=O)[C@H](CC(=O)O)NC(=O)[C@@H]2CCCN2C1=O` (H-DCLGFMRKCIPDNDKCCRPNLVCSRTHK[1Nal]CKYVF-NH2; disulfide 2-17, 9-23, 16-30), the 50% inhibitory concentration (IC50) in assay [1] was more than 5 µM; in assay [2], more than 10 µM.
For `CC[C@H](C)[C@@H]1NC(=O)[C@@H]2CSSC[C@@H]3NC(=O)[C@H](C(C)C)NC(=O)[C@H](CC(C)C)NC(=O)[C@H](CC(N)=O)NC(=O)[C@@H]4CCCN4C(=O)[C@H](CCCN/C(=N/C)NC)NC(=O)[C@H](CSSC[C@H](NC(=O)[C@@H](N)CC(=O)O)C(=O)N[C@@H](CC(C)C)C(=O)NCC(=O)N[C@@H](Cc4ccccc4)C(=O)N[C@@H](CCSC)C(=O)N[C@@H](CCCNC(=N)N)C(=O)N[C@@H](CCCCN)C(=O)N2)NC(=O)[C@H](CSSC[C@@H](C(=O)N[C@@H](CCCCN)C(=O)N[C@@H](Cc2ccc(O)cc2)C(=O)N[C@H](C(=O)N[C@@H](Cc2ccccc2)C(N)=O)C(C)C)NC(=O)[C@H](Cc2c[nH]c4ccccc24)NC(=O)[C@H](CCCCN)NC(=O)[C@H](Cc2cnc[nH]2)NC(=O)[C@H]([C@@H](C)O)NC(=O)[C@H](CCCNC(=N)N)NC(=O)[C@H](CO)NC3=O)NC(=O)[C@H](CCCCN)NC(=O)[C@H](CC(=O)O)NC(=O)[C@H](CC(N)=O)NC(=O)[C@H](CC(=O)O)NC(=O)[C@@H]2CCCN2C1=O`, in that order: more than 5 µM and more than 10 µM.
`CC[C@H](C)[C@@H]1NC(=O)[C@@H]2CSSC[C@@H]3NC(=O)[C@H](C(C)C)NC(=O)[C@H](CC(C)C)NC(=O)[C@H](CC(N)=O)NC(=O)[C@@H]4CCCN4C(=O)[C@H](CCCNC(=N)N)NC(=O)[C@H](CSSC[C@H](NC(=O)[C@@H](N)CC(=O)O)C(=O)N[C@@H](CC(C)C)C(=O)NCC(=O)N[C@@H](Cc4ccccc4)C(=O)N[C@@H](CCSC)C(=O)N[C@@H](CCCNC(=N)N)C(=O)N[C@@H](CCCCN)C(=O)N2)NC(=O)[C@H](CSSC[C@@H](C(=O)N[C@@H](CCCCN)C(=O)N[C@@H](Cc2ccc(O)cc2)C(=O)N[C@H](C(=O)N[C@@H](Cc2ccccc2)C(N)=O)C(C)C)NC(=O)[C@H](Cc2c[nH]c4ccccc24)NC(=O)[C@H](CCC(N)=O)NC(=O)[C@H](Cc2cnc[nH]2)NC(=O)[C@H]([C@@H](C)O)NC(=O)[C@H](CCCNC(=N)N)NC(=O)[C@H](CO)NC3=O)NC(=O)[C@H](CCCCN)NC(=O)[C@H](CC(=O)O)NC(=O)[C@H](CC(N)=O)NC(=O)[C@H](CC(=O)O)NC(=O)[C@@H]2CCCN2C1=O` (H-DCLGFMRKCIPDNDKCCRPNLVCSRTHQWCKYVF-NH2; disulfide 2-17, 9-23, 16-30): the figures for the concentration for half-maximal inhibition (IC50) in assay [2] and in assay [3] were more than 10 µM and 0.2 µM, respectively.

The values are drawn from ChEMBL document CHEMBL3797186, “Single Residue Substitutions That Confer Voltage-Gated Sodium Ion Channel Subtype Selectivity in the NaV1.7 Inhibitory Peptide GpTx-1” (J Med Chem, 2016).
